Screening data deposited in PubChem BioAssay by several laboratories.
Ecoli tolC: growth inhibitors of E. coli tolC mutant, primary screen, strain BW25113 ΔtolC::kan, 384-well. OD615. growth inhibition, % at 10 µM (by protocol). 65,000 compounds, 2.2% hits;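 active = growth inhibition at or above a cutoff equal to the mean over every tested compound plus 3 SD, cut at about 60% in these data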;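 note: growth measured after 20 h incubation at 37 °C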
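Test system: E. coli BW25113 ΔtolC::kan bacteria | Medium: Kanamycin-containing LB broth (50 µg/mL) | Dosing: One dose of 10 µM final | Times: 20 h incubation with compound, 37 °C | Detection: Optical density read at 615 nm | Read-out basis: Percent growth inhibition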
PLAP activator: PLAP enzyme activators, biochemical, luminescence, HTS | Alkaline phosphatase, placental type (Homo sapiens), P05187 | purified PLAP enzyme, luminescent substrate read-out; hits give high values | activation fold at 20 µM | 96,000 compounds, 1.2% hits; in the data active = activation fold above about 2
HePTP inh: inhibitors of human HePTP phosphatase, primary screen, biochemical, absorbance, leukemia target | recombinant HePTP phosphatase activity, OD absorbance | 110,000 compounds, 0.64% hits | inhibition, % at 20 µM | Tyrosine-protein phosphatase non-receptor type 7 (Homo sapiens), P35236; in the data active = inhibition above about 50%;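 note: plate controls were vehicle for no effect and reference inhibitor for full effect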
E coli WT exp: growth inhibitors of wild-type E. coli, primary screen, strain BW25113, expanded library, OD600; OD600 absorbance; growth inhibition, % at 100 µM; 98,000 compounds, 0.15% hits; AID 710, 2007;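 active = growth inhibition above about 50% at one test dose, limit read from the data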;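 note: growth measured after 20 h incubation at 37 °C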
PostGolgi ctrl: growth inhibition of yeast control strain, primary screen, counter-screen for post-Golgi transport modulator project. efflux-deficient yeast background strain, growth absorbance A615, 16 h. 98,000 compounds, 5% hits. AID 738, 2007. inhibition, % at 10 µM
PostGolgi yeast: phenotypic screen on post-Golgi transport, primary screen; post-Golgi transport phenotypic cell assay; inhibition, % at 10 µM; 98,000 compounds, 0.9% hits;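 note: yeast cells grown in 1536-well plates; yeast grown about 18 h at 30C before absorbance read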
An asterisk follows results filed as active; · = no result shown. Most compounds without a hit are left out; they make up all but 5.4% or so of the library. Cut-off read from the data, not from the text of the source, unless noted: active = inhibition above about 30%; inactive = the rest.

SMILES	Ecoli tolC	PLAP activator	HePTP inh	E coli WT exp	PostGolgi ctrl	PostGolgi yeast
O=C1/C(=C\c2ccc(-c3cccc([N+](=O)[O-])c3)o2)SC(=S)N1CCc1ccccc1	·	·	14.6	·	·	·
O=C(NC(Cc1ccccc1)c1ccc2c(c1)OCCCO2)c1ccccc1F (stereo not given)	·	1.3	·	-8.0	9.5	4.4
CC(C)(C)C1(C)OC(O)(C(Cl)(Cl)Cl)CC1=O (stereo not given)	·	·	102.9*	·	·	·
CCOC(=O)c1c(C)oc2c1c(C(c1cccnc1)N1CCCCC1)c(O)c1ccccc12 (stereo not given)	·	1.7	·	-8.0	52.7*	18.4
CCOc1ccccc1OCCCOc1ccc([N+](=O)[O-])cc1Cl	·	·	·	4.0	37.9*	6.4
COC(=O)c1ccccc1NC(=O)N1CCN(S(=O)(=O)c2ccc(Cl)cc2)CC1	25.2	0.8	-4.6	4.0	42.7*	3.1
CCC(=O)Nc1ccc2nn(-c3ccc(C)c(Cl)c3)nc2c1	·	·	13.0	·	·	·
COc1ccc(S(=O)(=O)C(C#N)c2nc3ccccc3nc2N2CCCC(C)C2)cc1 (stereo not given)	68.1*	1.4	13.7	-5.0	10.4	-7.0
COc1ccc(-c2nc3c(c(=O)[nH]c(=O)n3Cc3ccccc3)n2Cc2ccccc2)cc1	·	1.6	·	-8.0	35.1*	-0.8
O=C1CCCC2=C1C1(CCCCC1)N=C(Nc1nc3ccccc3s1)N2	-17.5	0.9	7.7	-19.0	33.5*	2.3
O=c1cc(-c2ccccc2)nc(N2CCN(Cc3ccccc3)CC2)[nH]1	19.8	1.5	3.4	10.0	38.9*	12.9
O=C(O)c1cc(-c2ccc(/C=N/Nc3ccc([N+](=O)[O-])cn3)o2)ccc1Cl	·	·	11.7	·	·	·
